Results reported in ChEMBL document CHEMBL1141424, “Antitubercular dihydroagarofuranoid sesquiterpenes from the roots of Microtropis fokienensis” (2007).
Values after ≈ are worked out from the molar mass of the structure shown.

System: Mycobacterium tuberculosis
Test: Antitubercular activity against Mycobacterium tuberculosis 90-221387
Format: functional
Method in brief: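 Agar proportion method on Middlebrook 7H10 with OADC, clinical susceptible isolate 90-221387. Compound serially diluted into agar at 50-56 °C, final 100 to 0.8 µg/mL, in quadrant plates. Inoculum in 7H9 broth adjusted to McFarland no. 1, then 10-2 dilution, spotted on each quadrant. Incubated 35 °C, 10% CO2, 2 weeks. MIC read; ethambutol positive control; means of 3 or 4 replicates.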

| Compound | MIC [µM] |
| --- | --- |
| CC(=O)O[C@H]1CC[C@@H](C)[C@@]23C[C@@H](C[C@H](OC(=O)c4ccccc4)[C@]12C)C(C)(C)O3 | 26 (≈ 10.4 µg/mL) |
| O=Cc1cc(Cc2ccc(O)cc2)ccc1O [FORKIENIN] | 276 (≈ 63 µg/mL) |
| CC(=O)O[C@H]1C[C@@H](C)[C@]23OC(C)(C)[C@H](C[C@H](OC(=O)c4ccccc4)[C@]2(COC(=O)c2ccccc2)[C@H]1O)[C@H]3OC(=O)c1ccccc1 | 15.8 (≈ 10.4 µg/mL) |
| CC(=O)O[C@H]1CC[C@@H](C)[C@]23OC(C)(C)[C@H](C[C@H](OC(=O)c4ccccc4)[C@]12COC(=O)c1ccccc1)[C@H]3OC(=O)c1ccccc1 | 78.1 (≈ 50 µg/mL) |
| CC(=O)O[C@H]1[C@@H](O)C[C@@H](C)[C@]23OC(C)(C)[C@H](C[C@H](OC(=O)c4ccccc4)[C@]12COC(=O)c1ccccc1)[C@H]3OC(=O)c1ccccc1 | 19.5 (≈ 12.8 µg/mL) |
| O=Cc1ccc(O)cc1 [4-HYDROXYBENZALDEHYDE] | > 400 |
| CC[C@H](CC[C@@H](C)[C@H]1CC[C@H]2[C@@H]3CC=C4C[C@@H](O)CC[C@]4(C)[C@H]3CC[C@]12C)C(C)C [BETA-SITOSTEROL] | > 400 |
| CC(=O)O[C@H]1[C@@H](OC(=O)c2ccccc2)C[C@@H](C)[C@]23OC(C)(C)[C@H](C[C@H](OC(=O)c4ccccc4)[C@]12C)[C@H]3OC(=O)c1ccccc1 [ORBICULIN G] | 14.6 (≈ 9.35 µg/mL) |
| CC[C@H](CC[C@@H](C)[C@H]1CC[C@H]2[C@@H]3CC=C4CC(=O)CC[C@]4(C)[C@H]3CC[C@]12C)C(C)C [BETA-SITOSTENONE] | > 400 |
| CC(=O)O[C@H]1C[C@@H](C)[C@]23OC(C)(C)[C@H](C[C@H](OC(=O)c4ccccc4)[C@]2(COC(=O)c2ccccc2)[C@H]1OC(C)=O)[C@H]3OC(C)=O [MUTANGIN] | 51.8 (≈ 33 µg/mL) |
| CC(=O)O[C@H]1C[C@@H](C)[C@]23OC(C)(C)[C@H](C[C@H](OC(=O)c4ccccc4)[C@]2(COC(=O)c2ccccc2)[C@H]1OC(C)=O)[C@H]3OC(=O)c1ccccc1 | 96 (≈ 67.1 µg/mL) |
| COc1cc(C(=O)O)ccc1O [VANILLIC ACID] | 375 (≈ 63.1 µg/mL) |
| O=C(O)c1ccc(O)cc1 [PARABEN] | 362 (≈ 50 µg/mL) |
| COc1cc(C(=O)O)cc(OC)c1O [SYRINGIC ACID] | 318 (≈ 63 µg/mL) |
| CC[C@@H](CO)NCCN[C@@H](CC)CO [ETHAMBUTOL] | 30.6 (≈ 6.25 µg/mL) |
